The list is not random: actives were taken first. Their share in the collection is about 1.3%.
ASAP1 inh: inhibitors of human ASAP1 ArfGAP activity, primary screen, biochemical, fluorescence polarization; ASAP1-stimulated ARF1 GTP hydrolysis, GDP FP detection; inhibition, % at 16.5 µM; 360,000 tested, 0.19% active; AID 624377, 2012; in the data active means inhibition above about 25%;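 further: 0% = vehicle with enzyme and substrate and 100% = no enzyme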
CASP6 VEID inh: human caspase-6 inhibitors, primary screen, biochemical, VEID-R110 fluorescence, single point, set 2; inhibition, % at 12.5 µM; 350,000 tested, 0.53% active; P55212; purified caspase-6, Z-VEID-R110 cleavage fluorescence;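 active means mean inhibition across replicates at least about 35%, with every replicate also reaching that limit, limit read from the data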;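 further: 0% = median of neutral control wells and 100% = no fluorescence left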
TDP2 absorb: human TDP2 enzyme inhibitors, primary screen, biochemical, epi absorbance, recombinant enzyme | Tyrosyl-DNA phosphodiesterase 2 (Homo sapiens), O95551 | T5PNP hydrolysis, p-nitrophenol absorbance 415 nm | inhibition, % at 12.8 µM | 370,000 tested, 0.34% active | AID 720702, 2013;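 active means inhibition above the mean of all tested compounds plus 3 SD, set per campaign, cut at about 25% in these data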;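 further: 0% = DMSO with enzyme and 100% = buffer with substrate but no TDP2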
Target sequence (O95551 whole entry, looked up): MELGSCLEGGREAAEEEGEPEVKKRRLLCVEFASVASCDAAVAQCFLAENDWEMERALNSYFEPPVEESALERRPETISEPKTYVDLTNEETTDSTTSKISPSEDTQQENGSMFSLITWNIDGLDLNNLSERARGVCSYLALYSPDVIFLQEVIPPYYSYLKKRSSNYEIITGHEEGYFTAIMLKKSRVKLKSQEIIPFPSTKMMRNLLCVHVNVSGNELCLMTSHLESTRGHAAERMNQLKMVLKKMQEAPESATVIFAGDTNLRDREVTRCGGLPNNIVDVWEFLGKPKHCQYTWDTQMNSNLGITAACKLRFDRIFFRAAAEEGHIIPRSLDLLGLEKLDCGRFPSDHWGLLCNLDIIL
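System: recombinant human TDP2 / Amount: 120 nM TDP2 per well / Also added: 5 mM T5PNP chromogenic substrate / Doses: 12.8 µM single point, 1% DMSO / Incubation: 2 h at 37 °C / Detection: p-Nitrophenol epi absorbance / Evaluation: % inhibition relative to enzyme-containing and enzyme-free wells / Repeats: singlicate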
LEDGF integ inh: blockers of LEDGF/p75-dependent integrase strand transfer – biochemical, TR-FRET, high throughput, primary screen; TR-FRET IN-LEDGF/p75 DNA integration, Eu/Cy5; inhibition, % at 3.7 µM; 370,000 tested, 0.64% active;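 active means inhibition above the screen-wide mean plus 3 SD, cut at about 13% in these data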;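 further: signal is the Cy5 over europium emission ratio at 671 and 618 nm; 0% = plate median of compound wells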
ARFGAP1 inhibitor: inhibitors of rat ARFGAP1 GAP activity, primary screen, biochemical, fluorescence polarization, GDP tracer. ADP-ribosylation factor GTPase-activating protein 1 (Rattus norvegicus), Q62848. Arfgap1-stimulated ARF1 GTP hydrolysis, GDP FP detection. inhibition, % at 16.5 µM. 360,000 tested, 0.26% active. AID 651572, 2012;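 active means inhibition above a per-plate limit, mean inhibition of low control wells plus 3 SD, cut at about 25% in these data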;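 further: 0% = DMSO wells with enzyme and 100% = wells lacking Arfgap1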
Target sequence (Q62848 1-136 limits assumed): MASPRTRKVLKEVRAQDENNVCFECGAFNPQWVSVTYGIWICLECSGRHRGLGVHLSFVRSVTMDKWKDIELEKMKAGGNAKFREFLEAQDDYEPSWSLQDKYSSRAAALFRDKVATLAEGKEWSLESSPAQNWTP
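System: truncated rat Arfgap1 GAP domain / Medium: HEPES-based buffer, pH 7.5 / Also added: N-terminally truncated human ARF1-GTP substrate / Incubation: enzyme reaction 120 min at 25 °C after 20 min preincubation / Measured by: FP of antibody-bound GDP Alexa 633 tracer, ex 620/em 688 nm / Replicates: singlicate, each compound tested once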
IN multimer act: HIV-1 IN multimer formation enhancers, counter-screen for LEDGF/p75 integration inhibitor project, biochemical, TR-FRET; TR-FRET HIV-1 integrase multimerization; 2,000 tested, 17% active; AID 1053131, 2014; shares compounds with LEDGF integ inh; activation, % at 7.7 µM; in the data active means activation above about 8.9%
TR-FRET interf: TR-FRET optical interference artefacts, confirmation, artefact control for LEDGF/p75-dependent integration inhibitor project, biochemical, HIV-1 IN multimerization; shares compounds with LEDGF integ inh; TR-FRET optical interference counterscreen; inhibition, % at 7.7 µM; 2,000 tested, under 10 active; AID 1053135, 2014;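 active means inhibition above the mean over all tested compounds plus 3 SD, which no compound reached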;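 further: 0% = integrase with antibodies and DMSO and 100% = antibodies without integrase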
LEDGF integ conf: inhibitors of HIV-1 IN-LEDGF/p75 DNA integration, confirmation, biochemical, TR-FRET. inhibition, % at 3.7 µM. TR-FRET LEDGF/p75-dependent HIV-1 integration. 2,000 tested, 36% active. AID 1053136, 2014. shares compounds with LEDGF integ inh; in the data active means inhibition above about 14%
An asterisk follows results filed as active; · = no result given.

SMILES	ASAP1 inh	CASP6 VEID inh	TDP2 absorb	LEDGF integ inh	ARFGAP1 inhibitor	IN multimer act	TR-FRET interf	LEDGF integ conf
CS(=O)(=O)N(CC(=O)N1CCN(c2cccc(Cl)c2)CC1)c1cccc(F)c1	-13.5	·	4.8	23.6*	-6.6	0.3	-1.3	-6.2
Cn1cc(SCC(=O)NC2CCCC2)c2ccccc21	4.4	1.1	-2.7	3.8	-2.0	·	·	·
COc1ccc(C(=O)NC(=S)N(Cc2ccccc2)Cc2ccccc2)cc1	2.5	·	7.5	15.1*	9.8	1.0	-5.2	9.2
CCCOc1ccc(CC(=O)NCCc2ccccc2)cc1OC	-3.7	0.7	-18.9	13.9*	0.8	1.3	-4.8	-4.4
O=C(CSc1nc2ccccc2[nH]1)NC1CCS(=O)(=O)C1 (stereo unspecified)	3.3	·	3.8	37.0*	1.6	0.3	-1.4	-7.6
COC(=O)c1ccc(N2NC(=O)/C(=C/c3cc(OC)c(OC)c(OC)c3)C2=O)cc1	5.8	·	-5.3	14.3*	2.8	3.5	-12.4	-1.9
CCOC(=O)C1CCN(C(=O)c2ccc(N(C)S(C)(=O)=O)cc2)CC1	0.1	·	0.8	-3.0	5.0	·	·	·
CN(C)C(=O)c1cccc(-c2ccc([C@@H]3[C@@H](CO)N4CCCCN(C(=O)C5CCC5)C[C@@H]34)cc2)c1	·	-3.7	·	·	·	·	·	·
COc1cccc(NC(=O)CN(C)C(=O)Cc2ccc3c(c2)OCCO3)c1	-17.7	-96.9	-2.5	92.5*	-3.6	-1.7	8.4	-1.9
CNC(=S)Nc1ccccc1-c1ccccc1	5.8	·	16.4	-0.3	-3.1	·	·	·
O=C(CN1CCOCC1)N1CC[C@H]2[C@H](CO)Nc3ccc(-c4ccccc4)cc3[C@H]21	·	-4.4	·	·	·	·	·	·
O=C1/C(=C/C=C/c2ccco2)SC(=S)N1NS(=O)(=O)c1ccccc1	-4.2	78.9*	22.0	70.5*	-25.8	20.3*	-72.6	76.2*
O=C(CSc1nccc2ccccc12)N1CCN(c2ccccn2)CC1	-5.7	2.9	-7.8	13.8*	1.3	3.1	-15.5	-2.1
Cc1ccc(CNc2ccc(O)cc2)cc1	-4.4	·	21.4	19.8*	5.6	11.1*	-56.0	31.1*
COc1ccc(NC(=O)COC(=O)CCc2ccc(S(=O)(=O)N3CCOCC3)cc2)cc1Cl	-0.8	3.4	-11.0	-2.6	-3.7	·	·	·
CC(C)(C)c1ccc(-c2csc(N3CCC(C(N)=O)CC3)n2)cc1	·	·	-5.9	2.8	·	·	·	·
CCOc1cc(C(C(=O)NCC2CCCO2)N(C(=O)Cn2nnc3ccccc32)c2ccc(NC(C)=O)cc2)ccc1O (stereo unspecified)	1.1	-1.5	-15.3	-4.4	-1.1	·	·	·
CCOc1cc(N2CCOCC2)c(OCC)cc1NC(C)C(=O)N1CCN(CC)CC1 (stereo unspecified)	-3.0	70.2*	45.2*	63.3*	-17.1	2.1	-10.4	10.4
C[C@H](CO)N1C[C@H](C)[C@@H](CN(C)C(=O)c2cccc(F)c2)Oc2ncc(C#CCN(C)C)cc2C1=O	·	-1.1	·	·	·	·	·	·

Screening results deposited in PubChem BioAssay by several laboratories.
